Source: publication PMC5414581 (Neuropharmacology, 2017)
Positions count from the first letter of the chain named. “Also recorded” adds a separate entry of the source. Where a SMILES comes first, the peptide text is derived from it. Where no end group is shown, it is not given here. Me2 = N,N-dimethyl-lysine

What was measured:
[1] = biological target: T1, human NPS receptor, 107I variant (human) (UniProt Q6W5P4)
T1 sequence: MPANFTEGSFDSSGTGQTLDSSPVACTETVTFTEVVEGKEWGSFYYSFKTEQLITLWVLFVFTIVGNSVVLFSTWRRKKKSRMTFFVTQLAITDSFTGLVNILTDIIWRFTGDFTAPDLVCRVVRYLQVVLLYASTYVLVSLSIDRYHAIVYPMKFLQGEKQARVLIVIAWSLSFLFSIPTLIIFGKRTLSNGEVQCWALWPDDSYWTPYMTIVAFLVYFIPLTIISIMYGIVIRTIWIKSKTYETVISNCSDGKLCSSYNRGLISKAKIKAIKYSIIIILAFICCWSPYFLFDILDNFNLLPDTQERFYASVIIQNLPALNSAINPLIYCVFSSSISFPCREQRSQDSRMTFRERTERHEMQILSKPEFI

mice [2] = experiment: Marble Burying; assay type: in vivo, mouse
mice [3] = experiment: Locomotor stimulation; assay type: in vivo, mouse; conditions: RTI-118 50 mg/kg i.p.; compound 4 10 nmole ICV
Outline: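 Mice were habituated 1 h in a 40 × 40 cm infrared-beam open field in a novel room, during the light phase. Test compound in aCSF/0.1% BSA was given ICV into the lateral ventricle under brief isoflurane. Recording began after ≥5 min recovery. The antagonist was given 50 mg/kg i.p. in saline as pretreatment. Misplaced injections were excluded post-mortem. n = 7–11 per group; one-way ANOVA with Dunnett's test.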

mNPSR [4] = biological target: T2, mNPSR (Mus musculus, UniProt Q8BZP8); experiment: cAMP accumulation assay; assay type: cell-based
T2 sequence (Q8BZP8 1-371): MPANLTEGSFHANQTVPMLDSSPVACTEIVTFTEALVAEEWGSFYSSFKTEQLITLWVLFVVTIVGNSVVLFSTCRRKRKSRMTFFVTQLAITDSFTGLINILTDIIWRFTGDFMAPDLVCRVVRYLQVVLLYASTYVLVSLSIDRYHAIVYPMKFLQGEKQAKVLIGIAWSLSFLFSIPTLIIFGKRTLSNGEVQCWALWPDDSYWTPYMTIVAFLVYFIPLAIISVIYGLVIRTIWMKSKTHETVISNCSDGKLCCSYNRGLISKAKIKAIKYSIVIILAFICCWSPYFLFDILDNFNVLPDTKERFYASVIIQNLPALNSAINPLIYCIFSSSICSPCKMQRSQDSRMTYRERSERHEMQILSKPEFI
Outline: (§1)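 Cells were harvested with versene and suspended in HBSS, 5 mM HEPES, 0.5 mM IBMX, 0.1% BSA, pH 7.4: hNPSR-107N at 8,000/well, hNPSR-107I at 4,000/well, mNPSR at 20,000/well. Agonist was incubated at room temperature for 30 min (human lines) or 1 h (mNPSR). LANCE Ultra TR-FRET detection ran 1 h in the dark. RFU was interpolated to fmol cAMP from a standard curve, and a three-parameter fit gave EC50.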

mNPSR [5] = biological target: T2, mNPSR; experiment: Ca+2 mobilization assay, HEK 293T mNPSR cells; assay type: cell-based
Outline: (§2)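 FLIPR Calcium 5 dye diluted 1:40 in HBSS, 20 mM HEPES, 2.5 mM probenecid, pH 7.4, loaded 45 min at 37 °C. Cells were plated overnight without selection antibiotics: CHO-Gα16 hNPSR-107I/N at 25,000/well and HEK 293T mNPSR at 35,000/well. Cells were pretreated 15 min at 1% DMSO. Test compound or NPS was added during a 60 s read (ex 485/em 525). Peak RFU was fit to a three-parameter logistic curve to give EC50. Bias was taken as Log(max/EC50), calcium versus cAMP, relative to NPS.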

hNPSR-107N [6] = biological target: T3, hNPSR-107N (Homo sapiens, UniProt Q6W5P4); experiment: cAMP accumulation assay; assay type: cell-based
T3 sequence (Q6W5P4 1-371): T1 sequence with I107N
Outline: as §1

hNPSR-107I [7] = biological target: T4, hNPSR-107I (Homo sapiens, UniProt Q6W5P4, N107I); experiment: cAMP accumulation assay; assay type: cell-based
T4 sequence (Q6W5P4 1-371 N107I): T1 sequence
Outline: as §1

hNPSR-107I [8] = biological target: T4, hNPSR-107I; experiment: Ca+2 mobilization assay, CHO-Gα16 hNPSR-107I cells; assay type: cell-based
Outline: as §2

mice [9] = experiment: Passive Avoidance; assay type: in vivo, mouse; conditions: ICV 20 minutes after training, tested 48 hours after training; compound 4 0.01-10 nmole, NPS 1 nmole; vs aCSF
mice [10] = experiment: Light-Dark Box; assay type: in vivo, mouse; conditions: 1 nmole ICV, 5–10 minutes before test
hNPSR-107I [11] = biological target: T4, hNPSR-107I; conditions: ref Bernier et al., 2006; cited from earlier work
hNPSR-107N [12] = biological target: T3, hNPSR-107N; experiment: Ca+2 mobilization assay, CHO-Gα16 hNPSR-107N cells; assay type: cell-based; conditions: hNPSR 107N cell line
Outline: as §2

[13] = biological target: T5, human NPS receptor, 107N variant (human) (UniProt Q6W5P4)
T5 sequence: T1 sequence with I107N

[14] = biological target: T6, mouse NPS receptor (mouse) (UniProt Q8BZP8)
T6 sequence: T2 sequence (Q8BZP8 1-371)

[15] = mNPSR cell line, fraction of maximal window for response
[16] = hNPSR 107I cell line, fraction of maximal window for response

Molecule: 7. SerPheAOCAsn-NH2 (peptide)
- EC50 of calcium mobilization, CHO-Gα16 hNPSR-107I cells [1]: 436 nM

Molecule: O=C(NCCN1CCCCC1)N1CCN2C(=O)OC(c3ccccc3)(c3ccccc3)C2C1 (stereo not shown) [RTI-118]
- block of compound 4 effect on marble burying by pretreatment (mice [2]; RTI-118 20 mg/kg fifteen minutes before compound 4 0.5 nmole): effects of 4 can be blocked; also recorded: blocked by the pretreatment with RTI-118
- block of compound 4 induced locomotor effects by pretreatment (mice [3]): induced locomotor effects can be blocked; also recorded: this effect is blocked by pretreatment

Molecule: SFRNGV-NH2 [compound 1, SerPheArgAsnGlyVal-NH2]
- EC50 (mNPSR [4]): 13.4 ± 4.8 nM
- EC50 (mNPSR [5]): 2.03 ± 0.3 nM
- EC50 (hNPSR-107N [6]): 427 nM
- EC50 (hNPSR-107I [7]): 1.95 ± 0.28 nM
- cAMP Accumulation EC50 (hNPSR-107I [7]; hNPSR 107I cell line): comparable potency to NPS

Molecule: NCCCC[C@H](NC(=O)[C@H](Cc1ccccc1)NC(=O)[C@@H](N)CO)C(=O)N[C@@H](CC(N)=O)C(N)=O [compound 4, SerPheLysAsn-NH2] (H-SFKN-NH2)
- EC50 (mNPSR [4]): 911 ± 86 nM
- EC50 (mNPSR [5]): 100 ± 5.3 nM
- EC50 (hNPSR-107I [7]): 117 ± 22 nM
- EC50 (hNPSR-107I [8]): 3.02 ± 0.74 nM

Molecule: SFRNGVGTGMKKTSFQRAKS [NPS, Neuropeptide S]
- latency to enter the dark compartment (mice [9]): appear to have the same maximal effects; also recorded: significantly increased the latency time
- cAMP Accumulation Max (mNPSR [4]; [15]): 0.82
- number of marbles buried (mice [2]; 1 nmole ICV, twenty minutes before test, vs aCSF (Figure 5A)): NPS and 4 produce similar effects; also recorded: significantly decreased the number of marbles buried
- number of entries into the light-side (mice [10]): Neither NPS nor 4 significantly increased the number of entries into the light-side; also recorded: significantly more entries than compound 4 treated animals
- time spent on the light side (mice [10]; vs aCSF): significantly increased the time spent on the light-side; also recorded: spent significantly more time on the light-side than the compound 4 treated animals
- selectivity for the hNPSR-107I over the hNPSR-107N (calcium mobilization EC50) (hNPSR-107I [11]): 5 fold
- BIAS (Bias Toward Calcium) (hNPSR-107N [12]; calcium versus cAMP pathway): 1.00
- Calcium Mobilization Max (hNPSR-107N [12]; fraction of maximal window for response): 0.97
- BIAS (Bias Toward Calcium) (mNPSR [5]; mNPSR cell line, calcium versus cAMP pathway): 1.00
- Calcium Mobilization Max (mNPSR [5]; [15]): 1
- cAMP Accumulation Max (hNPSR-107N [6]; hNPSR 107N cell line, fraction of maximal window for response): 0.97
- cAMP Accumulation Max (hNPSR-107I [7]; [16]): 1
- BIAS (Bias Toward Calcium) (hNPSR-107I [8]; hNPSR 107I cell line, calcium versus cAMP pathway): 1.00
- Calcium Mobilization Max (hNPSR-107I [8]; [16]): 0.96

Molecule: SFRNGV-NH2 [1. SerPheArgAsnGlyVal-NH2]
- EC50 of cAMP accumulation, HEK 293T hNPSR-107N cells [13]: 427 nM
- EC50 of cAMP accumulation, HEK 293T hNPSR-107I cells [1]: 1.95 nM
- EC50 of cAMP accumulation, HEK 293T mNPSR cells [14]: 13.4 nM
- EC50 of calcium mobilization, HEK 293T mNPSR cells [14]: 2.03 nM

Molecule: SFKN-NH2 [4. SerPheLysAsn-NH2]
- EC50 of cAMP accumulation, HEK 293T hNPSR-107I cells [1]: 117 nM
- EC50 of calcium mobilization, CHO-Gα16 hNPSR-107I cells [1]: 3.02 nM
- EC50 of cAMP accumulation, HEK 293T mNPSR cells [14]: 911 nM
- EC50 of calcium mobilization, HEK 293T mNPSR cells [14]: 100 nM

Molecule: SFRNG-NH2 [2. SerPheArgAsnGly-NH2]
- EC50 of cAMP accumulation, HEK 293T hNPSR-107N cells [13]: > 10000 nM
- EC50 of cAMP accumulation, HEK 293T hNPSR-107I cells [1]: 3060 nM
- EC50 of cAMP accumulation, HEK 293T mNPSR cells [14]: > 10000 nM
- EC50 of calcium mobilization, HEK 293T mNPSR cells [14]: 1010 nM

Molecule: SFRN-NH2 [3. SerPheArgAsn-NH2]
- EC50 of cAMP accumulation, HEK 293T hNPSR-107N cells [13]: > 10000 nM
- EC50 of calcium mobilization, CHO-Gα16 hNPSR-107N cells [13]: 998 nM
- EC50 of cAMP accumulation, HEK 293T hNPSR-107I cells [1]: 129 nM
- EC50 of calcium mobilization, CHO-Gα16 hNPSR-107I cells [1]: 2.43 nM
- EC50 of cAMP accumulation, HEK 293T mNPSR cells [14]: 800 nM
- EC50 of calcium mobilization, HEK 293T mNPSR cells [14]: 66.6 nM

Molecule: SFRNGVGTGMKKTSFQRAKS [Neuropeptide S]
- EC50 of cAMP accumulation, HEK 293T hNPSR-107N cells [13]: 48.9 nM
- EC50 of calcium mobilization, CHO-Gα16 hNPSR-107N cells [13]: 2 nM
- EC50 of cAMP accumulation, HEK 293T hNPSR-107I cells [1]: 4.19 nM
- EC50 of calcium mobilization, CHO-Gα16 hNPSR-107I cells [1]: 0.59 nM
- EC50 of cAMP accumulation, HEK 293T mNPSR cells [14]: 3.67 nM
- EC50 of calcium mobilization, HEK 293T mNPSR cells [14]: 5.55 nM

Molecule: SFK(Me2)N-NH2 [5. SerPheDimethylLysAsn-NH2]
- EC50 of calcium mobilization, CHO-Gα16 hNPSR-107I cells [1]: 43.5 nM

Molecule: SFK(trifluoroacetyl)N-NH2 [6. SerPheLysCOCF3Asn-NH2]
- EC50 of calcium mobilization, CHO-Gα16 hNPSR-107I cells [1]: 563 nM
